Experiments:
[1] = tested on: Rattus norvegicus; test: Inhibition of aromatase in Wistar rat assessed as reduction of PMSG-stimulated plasma estradiol level at 10 mg/kg, po after 3 hrs; assay type: functional
Summary of the method: (§1)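 Female Wistar rats got a single sc injection of PMSG (200 IU). Three days later they received a single oral 10 mg/kg dose in THF/propylene glycol (10:90). Plasma estradiol was measured by radioimmunoassay at 3 or 24 h. Results are % inhibition of PMSG-stimulated estradiol, mean ± SE, n = 3, by Student's t test.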

[2] = tested on: Rattus norvegicus; test: Inhibition of aromatase in Wistar rat assessed as reduction of PMSG-stimulated plasma estradiol level at 10 mg/kg, po after 24 hrs; assay type: functional; summary of the method: as §1
[3] = tested on: Rattus norvegicus; test: Inhibition of steroid sulfatase in Wistar rat liver at 10 mg/kg, po; assay type: functional
Summary of the method: (§2)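 Female Wistar rats were primed with a single sc injection of PMSG (200 IU). Three days later they were dosed once orally at 10 mg/kg in THF/propylene glycol (10:90). Liver was collected 3 or 24 h after dosing and STS activity assayed. Results are expressed against activity in untreated animals, mean ± SE, n = 3.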

[4] = tested on: Rattus norvegicus; test: Inhibition of steroid sulfatase in Wistar rat liver at 10 mg/kg, po after 3 hrs; assay type: functional; summary of the method: as §2
[5] = tested on: Rattus norvegicus; test: Inhibition of steroid sulfatase in Wistar rat assessed as liver STS activity at 10 mg/kg, po after 3 hrs
[6] = tested on: Rattus norvegicus; test: Inhibition of steroid sulfatase in Wistar rat assessed as liver STS activity at 10 mg/kg, po after 24 hrs
[7] = target: T1, Aromatase (Homo sapiens, UniProt P11511); test: Inhibition of aromatase in JEG3 cell membrane; assay type: cell-based, JEG-3
T1 sequence (P11511 whole entry): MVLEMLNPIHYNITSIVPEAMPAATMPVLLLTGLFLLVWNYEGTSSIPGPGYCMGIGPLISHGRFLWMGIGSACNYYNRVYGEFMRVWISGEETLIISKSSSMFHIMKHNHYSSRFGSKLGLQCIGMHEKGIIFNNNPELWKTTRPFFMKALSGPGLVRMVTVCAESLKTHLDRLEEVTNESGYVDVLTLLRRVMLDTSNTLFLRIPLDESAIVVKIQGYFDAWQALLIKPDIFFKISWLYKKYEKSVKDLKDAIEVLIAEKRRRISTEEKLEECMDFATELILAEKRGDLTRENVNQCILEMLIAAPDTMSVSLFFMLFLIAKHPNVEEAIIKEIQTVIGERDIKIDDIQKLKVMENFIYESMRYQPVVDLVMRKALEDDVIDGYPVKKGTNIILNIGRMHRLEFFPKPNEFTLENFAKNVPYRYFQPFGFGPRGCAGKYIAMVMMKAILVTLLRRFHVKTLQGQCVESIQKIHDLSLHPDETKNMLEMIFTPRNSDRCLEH

[8] = target: T2, Steryl-sulfatase (Homo sapiens, UniProt P08842); test: Inhibition of steroid sulfatase in JEG3 cell membrane; assay type: cell-based, JEG-3
T2 sequence (P08842 whole entry): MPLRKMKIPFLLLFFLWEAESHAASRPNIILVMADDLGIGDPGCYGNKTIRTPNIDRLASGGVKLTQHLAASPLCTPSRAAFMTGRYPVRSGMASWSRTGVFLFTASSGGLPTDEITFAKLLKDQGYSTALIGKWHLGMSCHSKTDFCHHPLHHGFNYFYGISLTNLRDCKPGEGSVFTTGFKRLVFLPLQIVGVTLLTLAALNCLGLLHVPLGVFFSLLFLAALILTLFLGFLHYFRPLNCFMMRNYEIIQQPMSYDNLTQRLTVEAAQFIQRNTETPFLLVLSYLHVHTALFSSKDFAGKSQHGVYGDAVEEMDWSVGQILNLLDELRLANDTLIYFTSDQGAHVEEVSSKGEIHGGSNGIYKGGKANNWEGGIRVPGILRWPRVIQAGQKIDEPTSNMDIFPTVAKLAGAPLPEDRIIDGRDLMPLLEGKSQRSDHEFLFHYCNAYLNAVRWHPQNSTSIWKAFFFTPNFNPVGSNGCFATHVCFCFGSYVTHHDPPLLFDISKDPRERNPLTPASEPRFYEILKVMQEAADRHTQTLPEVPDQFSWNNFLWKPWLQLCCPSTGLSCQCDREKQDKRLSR

[9] = target: T1, Aromatase; test: Inhibition of aromatase in JEG3 cell membrane at 1 uM; assay type: cell-based; details: JEG-3, human; read-out: Activity

N#Cc1ccc(N(Cc2ccc(OS(N)(=O)=O)c(Br)c2)n2cnnc2)cc1
inhibition in vivo at 10 mg/kg [1]: 100% | inhibition in vivo at 10 mg/kg [2]: 85% | inhibition in vivo at 10 mg/kg [3]: 100% | inhibition in vivo at 10 mg/kg [4]: 100% | inhibition in vivo at 10 mg/kg [5]: 98% | inhibition in vivo at 10 mg/kg [6]: 72%

COc1cc(CN(c2ccc(C#N)cc2)n2cnnc2)ccc1OS(N)(=O)=O
IC50 [7]: 42 nM | IC50 [8]: 380 nM

N#Cc1ccc(N(Cc2ccc(OS(N)(=O)=O)c(C#N)c2)n2cnnc2)cc1
IC50 [7]: 27 nM | IC50 [8]: > 10000 nM

N#Cc1ccc(N(Cc2ccc(O)c(I)c2)n2cnnc2)cc1
IC50 [7]: 0.33 nM

COc1cc(CN(c2ccc(C#N)cc2)n2cnnc2)ccc1O
IC50 [7]: 2.8 nM

N#Cc1ccc(N(Cc2ccc(O)c(C#N)c2)n2cnnc2)cc1
IC50 [7]: 24 nM

N#Cc1ccc(N(Cc2ccc(O)c(C(F)(F)F)c2)n2cnnc2)cc1
IC50 [7]: 0.88 nM

N#Cc1ccc(N(Cc2cc(Cl)c(O)c(Cl)c2)n2cnnc2)cc1
IC50 [7]: 7.6 nM

N#Cc1ccc(N(Cc2c(F)c(F)c(O)c(F)c2F)n2cnnc2)cc1
IC50 [7]: 159 nM

N#Cc1ccc(N(Cc2ccc(F)c(OS(N)(=O)=O)c2)n2cnnc2)cc1
inhibition in vivo at 10 mg/kg [1]: 82% | inhibition in vivo at 10 mg/kg [2]: 20% | inhibition in vivo at 10 mg/kg [4]: 100% | inhibition in vivo at 10 mg/kg [5]: 98% | inhibition in vivo at 10 mg/kg [6]: 33%

N#Cc1ccc(N(Cc2ccc(Br)c(OS(N)(=O)=O)c2)n2cnnc2)cc1
IC50 [8]: > 10000 nM

COc1ccc(CN(c2ccc(C#N)cc2)n2cnnc2)cc1OS(N)(=O)=O
IC50 [8]: > 10000 nM

N#Cc1ccc(N(Cc2ccc(Cl)c(O)c2)n2cnnc2)cc1
IC50 [7]: 0.18 nM

N#Cc1ccc(N(Cc2ccc(Br)c(O)c2)n2cnnc2)cc1
IC50 [7]: 0.5 nM

N#Cc1ccc(N(Cc2ccc(C(F)(F)F)c(O)c2)n2cnnc2)cc1
IC50 [7]: 0.4 nM

COc1ccc(CN(c2ccc(C#N)cc2)n2cnnc2)cc1O
IC50 [7]: 1.2 nM

COc1cc(CN(c2ccc(C#N)cc2)n2cnnc2)cc(Cl)c1O
IC50 [7]: 0.51 nM

N#Cc1ccc(N(Cc2cccc(O)c2)n2cnnc2)cc1
IC50 [7]: 2.8 nM

N#Cc1ccc(N(Cc2ccc(F)c(O)c2)n2cnnc2)cc1
IC50 [7]: 0.6 nM

N#Cc1ccc(N(Cc2ccc(OS(N)(=O)=O)c(I)c2)n2cnnc2)cc1
IC50 [7]: 1.5 nM | IC50 [8]: 190 nM

COc1cc(CN(c2ccc(C#N)cc2)n2cnnc2)cc(Cl)c1OS(N)(=O)=O
IC50 [7]: 2.9 nM | IC50 [8]: 536 nM

N#Cc1ccc(N(Cc2ccc(OS(N)(=O)=O)cc2)n2cnnc2)cc1
inhibition at 1 µM [9]: 63.4%

NS(=O)(=O)Oc1ccc2c3c(c(=O)oc2c1)CCCCC3 [IROSUSTAT]
inhibition in vivo at 10 mg/kg [5]: 100% | inhibition in vivo at 10 mg/kg [6]: 97%

N#Cc1ccc(C(c2ccc(C#N)cc2)n2cncn2)cc1 [LETROZOLE]
inhibition in vivo at 10 mg/kg [1]: 100% | inhibition in vivo at 10 mg/kg [2]: 100% | inhibition in vivo at 10 mg/kg [5]: 3% | inhibition in vivo at 10 mg/kg [6]: 6%

Reference: ChEMBL document CHEMBL1145445, “Dual aromatase-steroid sulfatase inhibitors” (J Med Chem, 2007)
